# Experimental data taken from ChEMBL document CHEMBL4152184, “NB 06: From a simple lysosomotropic aSMase inhibitor to tools for elucidating the role of lysosomes in signaling apoptosis and LPS-induced inflammation” (Eur J Med Chem, 2018).
# Test system: MONO-MAC-6
# Experiment: Downregulation of PTX3 mRNA expression level in LPS-stimulated human MONO-MAC-6 cells at 5 uM preincubated for 30 mins followed by LPS stimulation measured after 1 hr by oligonucleotide array hybridization assay (reference value: 1.10)
# Format: functional
# Method in brief: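 Total RNA was isolated, transcribed and labeled with DY-647 dye, then co-hybridized with DY-548-labeled cDNA from untreated cells on an inflammation oligonucleotide chip (780 gene probes). Differential expression >1.5 was taken as significant.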
smiles,measurement,value
COc1ccc(CCN(C)CCCn2c3ccccc3c3ccccc32)cc1,fold change (FC),1.02
